Drawing on ChEMBL document CHEMBL4000223, “Evaluation of substituted ebselen derivatives as potential trypanocidal agents” (Bioorg Med Chem Lett, 2017), this text covers IC50, inhibition and EC50 for 29 molecules.

Molecules are shown by their SMILES. Some results are limits rather than exact numbers.

Assay [1] is described as follows: Inhibition of recombinant Trypanosoma brucei HK1 expressed in Escherichia coli or yeast using glucose as substrate by spectrophotometric based glucose 6-phosphate dehydrogenase enzyme coupled assay.
Assay [2] has as its system Trypanosoma brucei. In words: Antitrypanosomal activity against Trypanosoma brucei 427 bloodstream forms at 10 uM after 72 hrs by CellTiter-Blue fluorescence assay. The class given is functional. The note with it: Trypanosoma brucei, 427, 72 h. Put shortly:
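Single-concentration growth screen of bloodstream-form cultures, run in triplicate. Percent inhibition was calculated against growth of parasites given DMSO vehicle on the same plate, which served as the negative control. EbS at the same concentration was included in each assay as a positive control.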
(Resazurin is reduced to fluorescent resorufin, in cell work by metabolically active cells.)

The subject of assay [3] is Trypanosoma brucei. In words: Inhibition of recombinant Trypanosoma brucei His6-tagged HK1 expressed in Escherichia coli M15(pREP) harboring pQE30 at 10 uM using glucose as substrate by spectrophotometric based glucose 6-phosphate dehydrogenase enzyme coupled assay. Put shortly: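 Purified recombinant TbHK1 incubated with the compound at a single fixed screening concentration, after which enzyme activity was scored. Percent inhibition is recorded relative to uninhibited enzyme.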

A short description of assay [4]: Inhibition of recombinant Trypanosoma brucei His6-tagged HK1 expressed in Escherichia coli M15(pREP) harboring pQE30 using glucose as substrate by spectrophotometric based glucose 6-phosphate dehydrogenase enzyme coupled assay.
In assay [5] the test system is Trypanosoma brucei. The experiment in a line: Antitrypanosomal activity against Trypanosoma brucei 427 bloodstream forms after 72 hrs by CellTiter-Blue fluorescence assay. The class given is functional. The note with it: Trypanosoma brucei, 427, 72 h. Put shortly:
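Bloodstream-form cultures were run as triplicate dose-response series to derive 50% effective concentrations. Compounds were taken to this stage only if they gave more than 50% growth inhibition in the single-concentration screen. DMSO vehicle served as the negative control, and EbS was included as a positive control in each assay.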

Assay [6] has as its system Trypanosoma brucei. In words: Antitrypanosomal activity against Trypanosoma brucei bloodstream forms after 72 hrs by CellTiter-Blue fluorescence assay. The class given is functional. Put shortly:
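Bloodstream-form T. brucei cultures assayed in triplicate, with DMSO vehicle as negative control and a reference ebselen analogue as positive control on each plate. Growth inhibition is calculated against the DMSO controls of the same plate. Compounds giving over 50% inhibition in the single-concentration screen went on to triplicate dose-response curves to derive 50% effective concentrations.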

The nature of assay [7]: Inhibition of recombinant Trypanosoma brucei His6-tagged HK1 expressed in Escherichia coli M15(pREP) harboring pQE30 using glucose as substrate after 2 hrs by spectrophotometric based glucose 6-phosphate dehydrogenase enzyme coupled assay.

For `O=C(O)c1nn(Cc2ccc(Cl)cc2Cl)c2ccccc12` [LONIDAMINE], the IC50 (commonly the concentration needed to halve the response being measured) in assay [1] amounted to 850 µM.
Turning to `CC(C)C[C@H](NC(=O)[C@H](CCCCN)NC(=O)[C@H](C)NC(=O)CCOCCOCCNC(=O)c1ccc(-n2[se]c3ccccc3c2=O)cc1)C(=O)O`, in assay [2], the inhibition (in general, how much of the control response was suppressed) at 10 µM turned out to be 25%. Besides, the inhibition in assay [3] was found to be 0%. Moreover, the IC50 in assay [4] is greater than 10 µM. Further, the 50% effective concentration (EC50) (in general, the concentration at which the effect is half-maximal) in assay [5] was greater than 10 µM.
Molecule `O=C(O)c1cccc(-n2sc3ccccc3c2=O)c1` had an inhibition at 10 µM in assay [2] of 15.8%. Moreover, the inhibition in assay [3] came out at 0%. In assay [4], the IC50 was greater than 10 µM. For the same molecule, in assay [5], the EC50 was greater than 10 µM.
The molecule `CC(C)C[C@@H](NC(=O)[C@@H](CCCCN)NC(=O)[C@@H](C)NC(=O)CNC(=O)CNC(=O)Cn1sc2ccccc2c1=O)C(=O)O` came in with an inhibition at 10 µM in assay [2] of 28%. For the same molecule, the inhibition in assay [3] worked out at 3.7%. In assay [4], the IC50 is greater than 10 µM. In assay [5], this molecule returned an EC50 greater than 10 µM.
For `COC(=O)c1cccc2c(=O)n(-c3ccccc3)sc12`, the inhibition at 10 µM in assay [2] is 52.5%. The inhibition in assay [3] amounted to 18%. For the same molecule, the IC50 in assay [4] is greater than 10 µM. Also, the half-maximal effective concentration (EC50) in assay [5] stood at 10 µM.
In the case of `CC(C)C[C@@H](NC(=O)[C@@H](CCCCN)NC(=O)[C@@H](C)NC(=O)CNC(=O)CNC(=O)c1cccc(-n2sc3ccccc3c2=O)c1)C(=O)O`, in assay [2], the inhibition at 10 µM amounted to 0%. Further, the inhibition in assay [3] amounted to 0%. The IC50 in assay [4] was greater than 10 µM. Besides, in assay [5], the EC50 is greater than 10 µM.
Molecule `COC(=O)Cn1sc2ccccc2c1=O` displayed an inhibition at 10 µM in assay [2] of 98.3%. In addition, in assay [3], the inhibition is 12.8%. In assay [4], the IC50 is greater than 10 µM. Also, the EC50 in assay [5] is 0.28 µM.
In the case of `O=C(O)c1cccc2c(=O)n(-c3ccccc3)[se]c12`, the inhibition at 10 µM in assay [2] is 0%. The inhibition in assay [3] turned out to be 0%. Besides, in assay [4], the IC50 was greater than 10 µM. In assay [5], this molecule had an EC50 greater than 10 µM.
Consider `O=C(O)Cn1sc2ccccc2c1=O`, for which the inhibition at 10 µM in assay [2] is 77.6%. The inhibition in assay [3] is 0.87%. Besides, in assay [4], the 50% inhibitory concentration (IC50) was greater than 10 µM. The EC50 in assay [5] was 7.2 µM.
The like results for `CC(C)C[C@@H](NC(=O)[C@@H](CCCCN)NC(=O)[C@@H](C)NC(=O)CNC(=O)CNC(=O)Cn1[se]c2ccccc2c1=O)C(=O)O` were, in that order, 34.4%, 1.7%, greater than 10 µM and greater than 10 µM.
Regarding `O=C(O)c1ccc(-n2[se]c3ccccc3c2=O)cc1`, 10 µM produced 12% inhibition in assay [2]. The inhibition in assay [3] stood at 17.2%. In addition, the IC50 in assay [4] is greater than 10 µM. This molecule came in with an EC50 in assay [5] greater than 10 µM.
In turn, `O=c1c2ccccc2[se]n1-c1ccccc1` [EBSELEN] returned an EC50 in assay [6] of 2.9 µM. Moreover, the IC50 in assay [7] was found to be 0.05 µM.
As to `CC(C)C[C@@H](NC(=O)[C@@H](CCCCN)NC(=O)[C@@H](C)NC(=O)CNC(=O)CNC(=O)c1cccc2c(=O)n(-c3ccccc3)[se]c12)C(=O)O`, in assay [2], the inhibition at 10 µM amounted to 0%. In addition, the inhibition in assay [3] amounted to 0%. Also, the IC50 in assay [4] is greater than 10 µM. Moreover, in assay [5], the EC50 was greater than 10 µM.
For `O=C(O)Cn1[se]c2ccccc2c1=O`, at 10 µM the inhibition in assay [2] was 0%. Besides, the inhibition in assay [3] came to 0%. The IC50 in assay [4] was greater than 10 µM. For the same molecule, the EC50 in assay [5] is greater than 10 µM.
In turn, `COC(=O)c1cccc2c(=O)n(-c3ccccc3)[se]c12` showed an inhibition at 10 µM in assay [2] of 55.6%. Also, in assay [3], the inhibition is 2.7%. In addition, the IC50 in assay [4] was greater than 10 µM. In assay [5], this molecule came in with an EC50 of 10 µM.
`O=C(O)c1cccc2c(=O)n(-c3ccccc3)sc12` registered an inhibition at 10 µM in assay [2] of 10.9%. Further, the inhibition in assay [3] was 0%. Moreover, in assay [4], the IC50 is greater than 10 µM. Also, the EC50 in assay [5] is greater than 10 µM.
In assay [2], `O=C(O)c1cccc(-n2[se]c3ccccc3c2=O)c1` yielded an inhibition at 10 µM of 0%. In addition, the inhibition in assay [3] was determined as 18.5%. Further, the IC50 in assay [4] was greater than 10 µM. In assay [5], this molecule displayed a concentration giving a half-maximal response (EC50) greater than 10 µM.
Turning to `O=C(O)c1ccc(-n2sc3ccccc3c2=O)cc1`, in assay [2], testing at 10 µM gave an inhibition of 0%. For the same molecule, the inhibition in assay [3] amounted to 0%. Moreover, in assay [4], the IC50 is greater than 10 µM. Besides, in assay [5], the EC50 is greater than 10 µM.
With `COC(=O)c1cccc(-n2sc3ccccc3c2=O)c1`, testing at 10 µM in assay [2] gave an inhibition of 8.8%. In addition, the inhibition in assay [3] was found to be 1.7%. Besides, in assay [4], the IC50 was greater than 10 µM. Moreover, in assay [5], the EC50 is greater than 10 µM.
`CC(C)C[C@@H](NC(=O)[C@@H](CCCCN)NC(=O)[C@@H](C)NC(=O)CNC(=O)CNC(=O)c1cccc2c(=O)n(-c3ccccc3)sc12)C(=O)O`: the inhibition at 10 µM in assay [2] is 0%. The inhibition in assay [3] stood at 0%. In assay [4], the IC50 was greater than 10 µM. This molecule had an EC50 in assay [5] greater than 10 µM.
On to `COC(=O)c1ccc(-n2[se]c3ccccc3c2=O)cc1`, for which, in assay [2], at 10 µM the inhibition was 38.6%. In addition, the inhibition in assay [3] was determined as 79%. Further, the IC50 in assay [4] is 3.16 µM. This molecule also gave an EC50 in assay [5] of 13 µM.
For `COC(=O)c1ccc(-n2sc3ccccc3c2=O)cc1` the same measures were 66.5%, 22.8%, greater than 10 µM and 3.8 µM.
As for `CC(C)C[C@@H](NC(=O)[C@@H](CCCCN)NC(=O)[C@@H](C)NC(=O)CNC(=O)CNC(=O)c1cccc(-n2[se]c3ccccc3c2=O)c1)C(=O)O`, in assay [2], testing at 10 µM gave an inhibition of 28.4%. In addition, in assay [3], the inhibition was found to be 0%. The IC50 in assay [4] is greater than 10 µM. Moreover, the EC50 in assay [5] is greater than 10 µM.
`CC(C)C[C@@H](NC(=O)[C@@H](CCCCN)NC(=O)[C@@H](C)NC(=O)CNC(=O)CNC(=O)c1ccc(-n2sc3ccccc3c2=O)cc1)C(=O)O`: in assay [2], the inhibition at 10 µM came out at 26.4%. The inhibition in assay [3] worked out at 10.4%. Also, the IC50 in assay [4] was greater than 10 µM. Also, in assay [5], the half-maximal effective concentration (EC50) is greater than 10 µM.
On to `COC(=O)Cn1[se]c2ccccc2c1=O`, for which 10 µM produced 0% inhibition in assay [2]. In addition, in assay [3], the inhibition was determined as 0%. Also, the IC50 in assay [4] was greater than 10 µM. This molecule had a concentration giving a half-maximal response (EC50) in assay [5] greater than 10 µM.
Turning to `O=c1c2ccccc2sn1-c1ccccc1`, in assay [6], the EC50 was 0.03 µM. In addition, the IC50 in assay [7] stood at 2 µM.
In turn, `CC(C)C[C@H](NC(=O)[C@H](CCCCN)NC(=O)[C@H](C)NC(=O)CCOCCOCCNC(=O)c1ccc(-n2sc3ccccc3c2=O)cc1)C(=O)O` displayed an inhibition at 10 µM in assay [2] of 35.4%. Besides, the inhibition in assay [3] is 0%. For the same molecule, the IC50 in assay [4] is greater than 10 µM. This molecule also yielded an EC50 in assay [5] greater than 10 µM.
`CC(C)C[C@@H](NC(=O)[C@@H](CCCCN)NC(=O)[C@@H](C)NC(=O)CNC(=O)CNC(=O)c1ccc(-n2[se]c3ccccc3c2=O)cc1)C(=O)O` gave an inhibition at 10 µM in assay [2] of 44.1%. The inhibition in assay [3] stood at 0%. The IC50 in assay [4] was greater than 10 µM. Also, the EC50 in assay [5] was greater than 10 µM.
For `COC(=O)c1cccc(-n2[se]c3ccccc3c2=O)c1`, the inhibition at 10 µM in assay [2] was 18%. Besides, the inhibition in assay [3] came to 0%. In assay [4], the IC50 was greater than 10 µM. The half-maximal effective concentration (EC50) in assay [5] is greater than 10 µM.
